Assay outcomes deposited in PubChem by several laboratories.
Rows were chosen to be rich in hits. Some 4.8% of all compounds tested hit in one or more screens of this group.
T cruzi inh: inhibitors of intracellular T. cruzi growth, primary screen, luminescence, NIH3T3 host cells; actives 1.4% (n = 300,000); AID 1885, 2009; T. cruzi beta-gal in NIH3T3, 90 h; inhibition, % (test concentration not listed);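 active = mean inhibition across valid replicates above about 55%, limit read from the data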;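 also: signal also drops with host cell toxicity which is not excluded here; higher percent means less beta-gal luminescence so fewer parasites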
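Material: NIH/3T3 host cells with β-galactosidase reporter T. cruzi; Input: 5,000 host fibroblasts per well; Medium: DMEM, 2% fetal bovine serum; Compound: 50 nL DMSO compound solution per well; Schedule: 3 h host attachment, then at least 90 h co-culture; Detection: luminescent β-galactosidase signal after 60 min lysis.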
SUMO Mot1 rescue: yeast Mot1-301 growth rescue at high temperature, primary screen, SUMOylation pathway inhibitor project, S. cerevisiae, ATP luminescence, 38.5C | AID 2716, 2010 | actives 1% (n = 320,000) | S. cerevisiae Mot1-301 growth rescue; percent above DMSO median, 100 means doubled | growth rescue, % at 18.8 µM;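 active = every valid replicate shows activation above 250% relative to neutral control wells; inactive = the rest, any valid replicate at or below 250%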
Efflux pump inh: inhibitors of Candida efflux pumps in yeast, primary screen, S. cerevisiae, Nile Red, multiplex; S. cerevisiae Candida pump triplex; inhibition, % at 10 µM; actives 0.44% (n = 330,000);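 active = plate passing quality check with inhibition over a set limit, or well fluorescence over plate mean plus 4 SD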;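 also: Nile Red retained in pooled yeast measured as flow cytometry median fluorescence; higher means more Nile Red kept so more efflux inhibition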
CSC inhib: cancer stem cell viability inhibitors, primary screen, luminescence; actives 1.1% (n = 300,000); inhibition, % at 7.5 µM; AID 2717, 2010; cancer stem cell-like cells viability; in the data active = inhibition above about 75%; tested in HMLE shEcad cells
WT yeast gro inh: growth inhibition of WT strain, primary screen, mitochondrial fusion inhibitor project, WT and mutant strains, chemical genetic. mitochondrial fusion phenotypic screen. inhibition, % at 10 µM. actives 2.1% (n = 190,000); in the data active = inhibition above about 58%; tested in S. cerevisiae
Beta apoptosis: inhibitors of cytokine-induced beta cell apoptosis, primary screen, luminescence. INS-1E cytokine-induced death, ATP luminescence, 48 h; percent of positive-control rescue, neutral wells zero. protection from apoptosis, % (no concentration beside the values). actives 0.8% (n = 300,000). AID 435005, 2010;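 active = Every replicate reaches about 75%, or at least half do and their mean reaches it too, limit read from the data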;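 also: higher means more ATP so stronger rescue from cytokine killing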
Yeast Mot1 SUMO: growth restoration of Mot1-301 yeast on galactose, dose response, SUMO pathway inhibitor project, whole organism, S. cerevisiae, ATP luminescence, cherry-picked samples | shares compounds with SUMO Mot1 rescue | S. cerevisiae Mot1-301 galactose growth, 24 h; -100 = growth of slx-deleted rescue strain | growth activity, percent, % at 42 µM | 2,300 tested, under 10 active | AID 493004, 2010;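 active = Signal drops as the depositor expects, and the fitted half-maximal dose is no more than ten times the top valid tested dose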;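 also: more negative values mean stronger growth rescue toward the control strain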
Large screens that a line does not name were inactive (follow-up assays come after a bar, where shown).

CCOC(=O)c1c(NC(=O)CN(CC)CC)sc2c1CCN(C(=O)OCC)C2	none
S=C(c1ccc(N2CCOCC2)cc1)N1CCCCC1	SUMO Mot1 rescue 367 | Yeast Mot1 SUMO inactive
CCOC(=O)C1CCN(CC(O)COc2ccc(C(C)(C)C)cc2)CC1 (stereo not given)	SUMO Mot1 rescue 376 | Yeast Mot1 SUMO inactive
Fc1ccc2cc(-c3ccccc3)ncc2c1	none (no result: T cruzi inh, WT yeast gro inh)
Cc1ccc2c(c1)nnn2C1CCN(S(=O)(=O)c2ccc(C(=O)O)cc2)CC1	none
O=S(=O)(NCCN1CCCC1)c1cccc2cccnc12	SUMO Mot1 rescue 815 (no result: Beta apoptosis) | Yeast Mot1 SUMO inactive
Cn1c(CCN2CCOCC2)nc2cc(NC(=O)COc3ccccc3)ccc21	SUMO Mot1 rescue active | Yeast Mot1 SUMO inactive
CCCCn1c(SCC(=O)NCc2ccco2)nc2c(sc3ccccc32)c1=O	none
C=C[C@@H]1c2c(F)cccc2N(S(=O)(=O)c2ccc(C)cc2)[C@H](c2ccc(OC(C)=O)cc2)C1(C#N)C#N	CSC inhib 112 (no result: T cruzi inh, WT yeast gro inh)
COc1ccc(S(=O)(=O)N2CCOCC2)cc1NC(=O)CCNC(=O)c1ccc([N+](=O)[O-])cc1	none (no result: T cruzi inh, CSC inhib, WT yeast gro inh)
CC12COC3(C(=O)Nc4ccccc4)CC1CCC32C (stereo not given)	none (no result: CSC inhib)
CCCCCCCCCn1ccc(=N)cc1	Beta apoptosis 116.3 (no result: WT yeast gro inh)
COc1ccc(CC(=O)N/N=C(\C)c2cccs2)cc1	none (no result: WT yeast gro inh)
CCOc1ccc(CN(C)CC(=O)Nc2cccc(S(=O)(=O)N(C)c3ccccc3)c2)cc1	T cruzi inh 73
O=S(=O)(c1ccc(S(=O)(=O)N2CCCC2)cc1)N1CCCCC1	SUMO Mot1 rescue 683 (no result: WT yeast gro inh) | Yeast Mot1 SUMO inactive
C[C@@H]1CCC[C@]2(O[C@H](CCO)C[C@@H](O)[C@@H]2O)O1	none (no result: WT yeast gro inh)
CN1CCN(S(=O)(=O)c2cccc(C(=O)Nc3ccc(Br)cc3Br)c2)CC1	none (no result: WT yeast gro inh)
O=C(Nc1ccc(Cl)cc1)OCc1cncs1	none
O=C(CN1CCN(Cc2cccc(F)c2)CC1)NCc1ccccc1	none (no result: WT yeast gro inh)
CC(NC(=O)c1cccc(N(C)C)c1)c1ccc(-n2ccnc2)cc1 (stereo not given)	none (no result: WT yeast gro inh, Beta apoptosis)
OC(c1ccccc1)(C1CCCCC1)C(CN1CCOCC1)c1ccccc1 (stereo not given)	SUMO Mot1 rescue 460 (no result: WT yeast gro inh) | Yeast Mot1 SUMO inactive
OC(c1cc(-c2ccc(C(F)(F)F)cc2)nc(C(F)(F)F)c1)C1CCCCN1 (stereo not given)	T cruzi inh 56.0, CSC inhib 104.5, Beta apoptosis 108.2 (no result: WT yeast gro inh)
S=C(Nc1ccc(Nc2ccccc2)cc1)N1CCN(c2ncccn2)CC1	none (no result: Beta apoptosis)
Cc1nc2c3ccccc3nc(NNC(=O)CCC(=O)N3CCCC(C)C3)n2n1 (stereo not given)	SUMO Mot1 rescue 455 (no result: WT yeast gro inh) | Yeast Mot1 SUMO inactive
CCN1C(=O)C2(C(C(=O)c3cc4ccccc4o3)=C(O)C(=O)N2CCCN(C)C)c2ccccc21 (stereo not given)	none (no result: WT yeast gro inh)
Cc1cc(NC(=O)/C=C/c2ccc(Br)cc2)no1	none
CC(C)(C)NC(=S)Nc1ccc(Br)cc1	none
O=C(Nc1cccc(C(F)(F)F)c1)c1cccnn1	none (no result: WT yeast gro inh)
COc1ccccc1CCN1CCCC(CN(C)C(=O)CCC(N)=O)C1 (stereo not given)	none (no result: WT yeast gro inh)
COc1cccc(NC(=O)COC(=O)C2CC2)c1	none (no result: T cruzi inh, WT yeast gro inh)
Nc1nc(SCc2nc3scc(-c4cccs4)c3c(=O)[nH]2)n[nH]1	SUMO Mot1 rescue active (no result: CSC inhib) | Yeast Mot1 SUMO inactive
Cn1c(-c2ccc(C(C)(C)C)cc2)n[nH]c1=S	none
C=CC[N+]1(CC#Cc2ccccc2)CCCC1	SUMO Mot1 rescue 393 | Yeast Mot1 SUMO inactive
Oc1c(Br)cc(Br)cc1C=Nc1ccc2[nH]ncc2c1	SUMO Mot1 rescue 360 (no result: WT yeast gro inh) | Yeast Mot1 SUMO inactive
O=C(NNC(=O)c1ccc(-n2cncn2)c([N+](=O)[O-])c1)c1ccc(Cl)cc1	SUMO Mot1 rescue 672 (no result: WT yeast gro inh) | Yeast Mot1 SUMO inactive
O=C(CN1C(=O)c2cccc3cccc1c23)NC1CCCC1	none (no result: CSC inhib, WT yeast gro inh)
